# Calls of active or inactive are those of the source. No cut-off for these calls is given here. Non-standard residues stand in square brackets, D forms with d. Residues, ends and D or L forms follow the SMILES beside them. *: point of attachment. Cha = N[C@@H](CC1CCCCC1)C(=O)O; Heptanoyl = CCCCCCC(=O)*; Dab = NCC[C@H](N)C(=O)O
# What was measured:
# Klebsiella pneumoniae [1] = assay: Antibacterial activity against Klebsiella pneumoniae ATCC 13883 after 18 to 20 hrs by broth microdilution method; type: functional
# Escherichia coli [2] = assay: Antibacterial activity against Escherichia coli ATCC 25922 in presence of 100% serum after 6 hrs by broth microdilution method; type: functional; conditions: ATCC 25922, 6 h
# Procedure, shortened: (§1)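 Serum stability: compound added to 100% human serum at final 64 μg/mL, held at 37 °C, sampled at 0, 6, 12 and 24 h. […] Residual activity compared with untreated control.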
# Staphylococcus aureus [3] = assay: Antibacterial activity against Staphylococcus aureus ATCC 29213 after 18 to 20 hrs in presence of 95% serum by broth microdilution method; type: functional
# Procedure, shortened: (§2)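 Same microdilution with human serum as medium: compound 2-fold diluted in 100% serum, mixed 1:1 with 90% serum holding ~1.5 × 10^5 CFU/mL, giving 95% serum and final 0.5–64 μg/mL. MIC read as no visible growth after incubation as for the broth test.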
# Acinetobacter baumannii [4] = assay: Potentiation of rifampicin-mediated antibacterial activity against Acinetobacter baumannii ATCC 19606 assessed as decrease in rifampicin MIC at 4 ug/ml by checkerboard method relative to control; type: functional, ATCC 19606 = CIP 70.34 = JCM 6841
# Escherichia coli [5] = assay: Antibacterial activity against Escherichia coli ATCC 25922 after 18 to 20 hrs by broth microdilution method; type: functional
# Procedure, shortened: (§3)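 Broth microdilution in tryptic soy broth: 2-fold dilutions mixed 1:1 with ~1.5 × 10^5 CFU/mL inoculum, final 0.5–32 μg/mL; 37 °C, 18–20 h. MIC taken as lowest concentration giving no visible growth. At least three independent experiments, one replicate each.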
# Klebsiella pneumoniae [6] = assay: Potentiation of rifampicin-mediated antibacterial activity against Klebsiella pneumoniae ATCC 13883 assessed as decrease in rifampicin MIC at 2 ug/ml by checkerboard method relative to control; type: functional
# Acinetobacter baumannii [7] = assay: Potentiation of vancomycin-mediated antibacterial activity against Acinetobacter baumannii ATCC 19606 assessed as decrease in vancomycin MIC at 4 ug/ml by checkerboard method relative to control; type: functional, ATCC 19606 = CIP 70.34 = JCM 6841
# Acinetobacter baumannii [8] = assay: Antibacterial activity against Acinetobacter baumannii ATCC 19606 after 18 to 20 hrs by broth microdilution method; type: functional; conditions: ATCC 19606 = CIP 70.34 = JCM 6841
# Escherichia coli [9] = assay: Antibacterial activity against Escherichia coli ATCC 25922 in presence of 100% serum after 24 hrs by broth microdilution method; type: functional; conditions: ATCC 25922, 24 h; procedure, shortened: as §1
# Pseudomonas aeruginosa [10] = assay: Bactericidal activity against Pseudomonas aeruginosa ATCC 27853; type: functional; conditions: read-out: MBC99.9
# Procedure, shortened: (§4)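 MBC from MIC plates at end point: 50 μL from each well with no visible growth plated on tryptic soy agar and counted. MBC taken as lowest concentration giving ≥99.9% fall in viable count relative to initial inoculum. Three independent experiments, one replicate each.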
# Escherichia coli [11] = assay: Antibacterial activity against Escherichia coli ATCC 25922 in presence of 100% serum measured immediately post compound addition in serum by broth microdilution method; type: functional; procedure, shortened: as §1
# Klebsiella pneumoniae [12] = assay: Potentiation of ampicillin-mediated antibacterial activity against Klebsiella pneumoniae ATCC 13883 assessed as decrease in ampicillin MIC at 4 ug/ml by checkerboard method relative to control; type: functional
# Klebsiella pneumoniae [13] = assay: Potentiation of erythromycin-mediated antibacterial activity against Klebsiella pneumoniae ATCC 13883 assessed as decrease in erythromycin MIC at 4 ug/ml by checkerboard method relative to control; type: functional
# Pseudomonas aeruginosa [14] = assay: Antibacterial activity against Pseudomonas aeruginosa ATCC 27853 after 18 to 20 hrs by broth microdilution method; type: functional; procedure, shortened: as §3
# Klebsiella pneumoniae [15] = assay: Potentiation of clarithromycin-mediated antibacterial activity against Klebsiella pneumoniae ATCC 13883 assessed as decrease in clarithromycin MIC at 4 ug/ml by checkerboard method relative to control; type: functional
# Acinetobacter baumannii [16] = assay: Potentiation of clarithromycin-mediated antibacterial activity against Acinetobacter baumannii ATCC 19606 assessed as decrease in clarithromycin MIC at 4 ug/ml by checkerboard method relative to control; type: functional, ATCC 19606 = CIP 70.34 = JCM 6841
# Acinetobacter baumannii [17] = assay: Potentiation of ampicillin-mediated antibacterial activity against Acinetobacter baumannii ATCC 19606 assessed as decrease in ampicillin MIC at 4 ug/ml by checkerboard method relative to control; type: functional, ATCC 19606 = CIP 70.34 = JCM 6841
# Enterococcus faecium [18] = assay: Antibacterial activity against Enterococcus faecium ATCC 19434 after 18 to 20 hrs by broth microdilution method; type: functional; procedure, shortened: as §3
# Acinetobacter baumannii [19] = assay: Potentiation of rifampicin-mediated antibacterial activity against Acinetobacter baumannii ATCC 19606 assessed as rifampicin MIC at 2 ug/ml by checkerboard method (reference value: 16 ug/ml); type: functional; conditions: ATCC 19606 = CIP 70.34 = JCM 6841
# Staphylococcus aureus [20] = assay: Antibacterial activity against Staphylococcus aureus ATCC 29213 after 18 to 20 hrs by broth microdilution method; type: functional; procedure, shortened: as §3
# Staphylococcus aureus [21] = assay: Antibacterial activity against methicillin-resistant Staphylococcus aureus ATCC 43300 after 18 to 20 hrs by broth microdilution method; type: functional
# Procedure, shortened: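 Broth microdilution in tryptic soy broth: 2-fold dilutions mixed 1:1 with ~1.5 × 10^5 CFU/mL bacterial suspension in TSB, final 0.5–32 μg/mL, 37 °C for 18–20 h. MIC = lowest concentration with no visible growth. At least three independent experiments, one replicate each.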
# Klebsiella pneumoniae [22] = assay: Potentiation of vancomycin-mediated antibacterial activity against Klebsiella pneumoniae ATCC 13883 assessed as decrease in vancomycin MIC at 4 ug/ml by checkerboard method relative to control; type: functional
# Acinetobacter baumannii [23] = assay: Potentiation of erythromycin-mediated antibacterial activity against Acinetobacter baumannii ATCC 19606 assessed as decrease in erythromycin MIC at 4 ug/ml by checkerboard method relative to control; type: functional, ATCC 19606 = CIP 70.34 = JCM 6841
# Escherichia coli [24] = assay: Antibacterial activity against Escherichia coli ATCC 25922 in presence of 100% serum after 12 hrs by broth microdilution method; type: functional; conditions: ATCC 25922, 12 h; procedure, shortened: as §1
# Escherichia coli [25] = assay: Antibacterial activity against Escherichia coli ATCC 25922 after 18 to 20 hrs in presence of 95% serum by broth microdilution method; type: functional; procedure, shortened: as §2
# Klebsiella pneumoniae [26] = assay: Potentiation of rifampicin-mediated antibacterial activity against Klebsiella pneumoniae ATCC 13883 assessed as rifampicin MIC at 2 ug/ml by checkerboard method (reference value: 16 ug/ml); type: functional
# Pseudomonas aeruginosa [27] = assay: Bactericidal activity against Pseudomonas aeruginosa ATCC 27853 after 60 mins in presence of LPS; type: functional
# Procedure, shortened: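 P. aeruginosa at ~10^6 CFU/mL in TSB with E. coli O111:B4 LPS (final 10, 25, 50 or 100 μg/mL), then compound at final 16 μg/mL. Incubated 37 °C, 200 rpm, 60 min; survivors counted on TSA. Three independent experiments, one replicate each.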
# Staphylococcus aureus [28] = assay: Bactericidal activity against Staphylococcus aureus ATCC 29213; type: functional; conditions: read-out: MBC99.9; procedure, shortened: as §4
# Klebsiella pneumoniae [29] = assay: Bactericidal activity against Klebsiella pneumoniae ATCC 13883; type: functional; conditions: read-out: MBC99.9; procedure, shortened: as §4
# Staphylococcus aureus [30] = assay: Bactericidal activity against methicillin-resistant Staphylococcus aureus ATCC 43300; type: functional; conditions: read-out: MBC99.9
# Procedure, shortened: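 MBC taken at the end of the MIC test: 50 μL from each well without visible growth plated on tryptic soy agar. MBC = lowest concentration giving ≥99.9% reduction in viable cells relative to the initial inoculum. Three independent experiments, one replicate each.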
# Escherichia coli [31] = assay: Bactericidal activity against Escherichia coli ATCC 25922; type: functional; conditions: read-out: MBC99.9; procedure, shortened: as §4
# Acinetobacter baumannii [32] = assay: Bactericidal activity against Acinetobacter baumannii ATCC 19606; type: functional; conditions: ATCC 19606 = CIP 70.34 = JCM 6841, read-out: MBC99.9; procedure, shortened: as §4
# Enterococcus faecium [33] = assay: Bactericidal activity against Enterococcus faecium ATCC 19434; type: functional; conditions: read-out: MBC99.9; procedure, shortened: as §4
compound,measurement,setting,value
CC[C@H](C)[C@H](NC(=O)[C@H](CCN)NC(=O)[C@@H](N)CC1CCCCC1)C(=O)N[C@@H](CCN)C(=O)N[C@H](Cc1ccccc1)C(=O)N[C@@H](CC(C)C)C(=O)N[C@@H](CCN)C(=O)N[C@@H](C(=O)N[C@@H](CC(C)C)C(=O)N[C@@H](CO)C(N)=O)C(C)C (H-[Cha][Dab]I[Dab][dF]L[Dab][dV]LS-NH2),MIC,Klebsiella pneumoniae [1],32 µg/mL
same,MIC,Escherichia coli [2],> 32 µg/mL
same,MIC,Staphylococcus aureus [3],> 64 µg/mL
same,fold change (FC),Acinetobacter baumannii [4],4096
same,MIC,Escherichia coli [5],4 to 8 µg/mL
same,fold change (FC),Klebsiella pneumoniae [6],>=8192
same,fold change (FC),Acinetobacter baumannii [7],32 - 64
same,MIC,Acinetobacter baumannii [8],≥ 32 µg/mL
same,MIC,Escherichia coli [9],> 32 µg/mL
same,MBC,Pseudomonas aeruginosa [10],16 to 32 µg/mL
same,MIC,Escherichia coli [11],1 to 2 µg/mL
same,fold change (FC),Klebsiella pneumoniae [12],1
same,fold change (FC),Klebsiella pneumoniae [13],512
same,MIC,Pseudomonas aeruginosa [14],2 to 8 µg/mL
same,fold change (FC),Klebsiella pneumoniae [15],2048 - 4096
same,fold change (FC),Acinetobacter baumannii [16],2048
same,fold change (FC),Acinetobacter baumannii [17],2 - 4
same,MIC,Enterococcus faecium [18],> 32 µg/mL
same,MIC,Acinetobacter baumannii [19],0.0039 to 0.0078 µg/mL
same,MIC,Staphylococcus aureus [20],> 32 µg/mL
same,MIC,Staphylococcus aureus [21],32 µg/mL
same,fold change (FC),Klebsiella pneumoniae [22],1
same,fold change (FC),Acinetobacter baumannii [23],64
same,MIC,Escherichia coli [24],> 32 µg/mL
same,MIC,Escherichia coli [25],2 µg/mL
same,MIC,Klebsiella pneumoniae [26],0.0039 µg/mL
CCCCCCC(=O)N[C@@H](CCN)C(=O)N[C@@H](Cc1ccccc1)C(=O)N[C@@H](CCN)C(=O)N[C@H](Cc1ccccc1)C(=O)N[C@@H](CC(C)C)C(=O)N[C@@H](CCN)C(=O)N[C@H](CC(C)C)C(=O)N[C@@H](Cc1ccccc1)C(=O)N[C@@H](CO)C(N)=O (Heptanoyl-[Dab]F[Dab][dF]L[Dab][dL]FS-NH2),Activity,Pseudomonas aeruginosa [27],inactive
same,MIC,Klebsiella pneumoniae [1],1 µg/mL
same,MIC,Staphylococcus aureus [3],32 to 64 µg/mL
same,MBC,Staphylococcus aureus [28],8 to 32 µg/mL
same,MIC,Escherichia coli [5],0.5 to 2 µg/mL
same,MBC,Klebsiella pneumoniae [29],2 µg/mL
same,MIC,Acinetobacter baumannii [8],2 to 4 µg/mL
same,MBC,Pseudomonas aeruginosa [10],4 µg/mL
same,MIC,Pseudomonas aeruginosa [14],1 to 2 µg/mL
same,MBC,Staphylococcus aureus [30],8 to 16 µg/mL
same,MIC,Enterococcus faecium [18],8 µg/mL
same,MIC,Staphylococcus aureus [20],8 µg/mL
same,MIC,Staphylococcus aureus [21],8 µg/mL
same,MBC,Escherichia coli [31],8 to 16 µg/mL
same,MBC,Acinetobacter baumannii [32],4 µg/mL
same,MBC,Enterococcus faecium [33],16 µg/mL
same,MIC,Escherichia coli [25],32 µg/mL

# Source: ChEMBL document CHEMBL4052819 (2017)
